Measured values: ChEMBL document CHEMBL1122950, “Structure-activity relationships of C-terminal tri- and tetrapeptide fragments that inhibit gastrin activity” (J Med Chem, 1985)
Activity calls are given as the source filed them. The rule behind the calls is not given here. Where a SMILES comes first, the peptide text is derived from it.

What was measured:
[1] = molecular target: T1, Gastrin/cholecystokinin type B receptor (Rattus norvegicus) (UniProt P30553); assay: Inhibition of gastrin stimulated acid secretion in in situ perfused rat stomach; format: functional, tissue-based
T1 sequence (whole entry): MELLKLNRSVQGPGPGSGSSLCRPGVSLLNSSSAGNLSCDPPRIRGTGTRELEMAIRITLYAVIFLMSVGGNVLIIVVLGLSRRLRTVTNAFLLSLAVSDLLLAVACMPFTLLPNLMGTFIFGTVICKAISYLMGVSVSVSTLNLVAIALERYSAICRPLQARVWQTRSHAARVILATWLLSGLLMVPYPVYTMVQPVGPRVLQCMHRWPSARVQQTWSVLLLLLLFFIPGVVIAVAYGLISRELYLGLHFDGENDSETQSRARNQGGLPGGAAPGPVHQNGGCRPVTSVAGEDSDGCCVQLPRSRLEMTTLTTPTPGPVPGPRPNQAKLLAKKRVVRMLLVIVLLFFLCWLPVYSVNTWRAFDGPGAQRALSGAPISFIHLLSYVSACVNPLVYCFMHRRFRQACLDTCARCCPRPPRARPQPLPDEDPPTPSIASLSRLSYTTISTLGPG
In short: (§1)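 In situ perfused stomach (Ghosh and Schild method) in urethane-anesthetized rats, with urethane given ip, or im and ip for some analogues. Acid secretion was stimulated by gastrin and test peptides were given in vivo. Antagonism is expressed as ED50 in μM/kg.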

Rattus norvegicus = species: Rattus norvegicus; assay: Inhibition of gastrin stimulated acid secretion in the in situ perfused rat stomach; Inactive; format: functional, organism-based; in short: as §1

Compound	ED50 [1] [µmol/kg]	ED50 (Rattus norvegicus)
O=C(N[C@@H](Cc1c[nH]c2ccccc12)C(=O)O)c1ccc(Cl)cc1	170	–
CC(C)C[C@H](NC(=O)[C@H](Cc1c[nH]c2ccccc12)NC(=O)OC(C)(C)C)C(=O)N[C@@H](CC(=O)O)C(=O)N(C)C (HELM PEPTIDE1{[CC(C)(C)OC(=O)[*:2]].W.L.D.[CN(C)[*:1]]}$$$$V2.0)	10	–
CC(C)C[C@H](NC(=O)[C@H](Cc1c[nH]c2ccccc12)NC(=O)OC(C)(C)C)C(=O)N[C@@H](CC(=O)O)C(=O)O (HELM PEPTIDE1{[CC(C)(C)OC(=O)[*:2]].W.L.D}$$$$V2.0)	27.3	–
CC(C)(C)OC(=O)N[C@@H](Cc1c[nH]c2ccccc12)C(=O)NCC(=O)N[C@@H](CC(=O)O)C(N)=O (HELM PEPTIDE1{[CC(C)(C)OC(=O)[*:2]].W.G.D.[am]}$$$$V2.0)	60	–
CC(C)C[C@H](NC(=O)[C@H](Cc1c[nH]c2ccccc12)NC(=O)OC(C)(C)C)C(=O)N[C@@H](CC(=O)OCc1ccccc1)C(N)=O (HELM PEPTIDE1{[CC(C)(C)OC(=O)[*:2]].W.L.D.[am]}|CHEM1{[c1ccc(CO[*:1])cc1]}$PEPTIDE1,CHEM1,4:R3-1:R1$$$V2.0)	–	inactive
CCCC[C@H](NC(=O)[C@H](Cc1c[nH]c2ccccc12)NC(=O)OC(C)(C)C)C(=O)N[C@@H](CC(=O)O)C(N)=O (HELM PEPTIDE1{[CC(C)(C)OC(=O)[*:2]].W.[Nle].D.[am]}$$$$V2.0)	14	–
CC[C@H](C)[C@H](NC(=O)[C@H](Cc1c[nH]c2ccccc12)NC(=O)OC(C)(C)C)C(=O)N[C@@H](CC(=O)O)C(N)=O (HELM PEPTIDE1{[CC(C)(C)OC(=O)[*:2]].W.I.D.[am]}$$$$V2.0)	25	–
CC(C)C[C@H](NC(=O)[C@H](Cc1c[nH]c2ccccc12)NC(=O)OC(C)(C)C)C(=O)N[C@@H](CC(N)=O)C(=O)O (HELM PEPTIDE1{[CC(C)(C)OC(=O)[*:2]].W.L.N}$$$$V2.0)	19	–
CC(C)(C)OC(=O)N[C@@H](Cc1c[nH]c2ccccc12)C(=O)N[C@@H](Cc1ccccc1)C(=O)N[C@@H](CC(=O)O)C(N)=O (HELM PEPTIDE1{[CC(C)(C)OC(=O)[*:2]].W.F.D.[am]}$$$$V2.0)	26.5	–
CSCC[C@H](NC(=O)[C@H](Cc1c[nH]c2ccccc12)NC(=O)OC(C)(C)C)C(=O)N[C@@H](CC(=O)OCc1ccccc1)C(N)=O (HELM PEPTIDE1{[CC(C)(C)OC(=O)[*:2]].W.M.D.[am]}|CHEM1{[c1ccc(CO[*:1])cc1]}$PEPTIDE1,CHEM1,4:R3-1:R1$$$V2.0)	–	inactive
CC(C)C[C@H](NC(=O)[C@H](Cc1c[nH]c2ccccc12)NC(=O)OC(C)(C)C)C(=O)N[C@H](CC(=O)O)C(N)=O	17	–

Now from value to compound, other results behind:

ED50 [1] [µmol/kg]	Compound	ED50 (Rattus norvegicus)
15	CC(C)(C)OC(=O)N[C@@H](Cc1c[nH]c2ccccc12)C(=O)N1CCC[C@H]1C(=O)N[C@@H](CC(=O)O)C(N)=O (HELM PEPTIDE1{[CC(C)(C)OC(=O)[*:2]].W.P.D.[am]}$$$$V2.0)	–
14	CSCC[C@H](NC(=O)[C@H](Cc1c[nH]c2ccccc12)NC(=O)OC(C)(C)C)C(=O)N[C@@H](CC(=O)O)C(N)=O (HELM PEPTIDE1{[CC(C)(C)OC(=O)[*:2]].W.M.D.[am]}$$$$V2.0)	–
8	CSCC[C@H](NC(=O)[C@H](Cc1c[nH]c2ccccc12)NC(=O)CNC(=O)OC(C)(C)C)C(=O)N[C@@H](CC(=O)O)C(N)=O (HELM PEPTIDE1{[CC(C)(C)OC(=O)[*:2]].G.W.M.D.[am]}$$$$V2.0)	–
11	CC(C)C[C@H](NC(=O)[C@H](Cc1c[nH]c2ccccc12)NC(=O)OC(C)(C)C)C(=O)N[C@@H](CCC(=O)O)C(N)=O (HELM PEPTIDE1{[CC(C)(C)OC(=O)[*:2]].W.L.E.[am]}$$$$V2.0)	–
15	CC(C)CC(NC(=O)[C@H](Cc1c[nH]c2ccccc12)NC(=O)OC(C)(C)C)C(=O)N[C@@H](CC(=O)O)C(N)=O (stereo not given in full)	–
38	CC(C)C[C@H](NC(=O)[C@H](Cc1c[nH]c2ccccc12)NC(=O)OCc1ccccc1)C(=O)N[C@@H](CC(=O)O)C(N)=O (HELM PEPTIDE1{[O=C(OCc1ccccc1)[*:2]].W.L.D.[am]}$$$$V2.0)	–
30	C[C@H](NC(=O)[C@H](Cc1c[nH]c2ccccc12)NC(=O)OC(C)(C)C)C(=O)N[C@@H](CC(=O)O)C(N)=O (HELM PEPTIDE1{[CC(C)(C)OC(=O)[*:2]].W.A.D.[am]}$$$$V2.0)	–
350	CCCN(CCC)C(=O)C(CCC(=O)O)NC(=O)c1ccccc1 (stereo not given)	–
150	CC(C)C[C@H](NC(=O)[C@H](Cc1c[nH]c2ccccc12)NC(=O)OC(C)(C)C)C(=O)N[C@@H](C)C(N)=O (HELM PEPTIDE1{[CC(C)(C)OC(=O)[*:2]].W.L.A.[am]}$$$$V2.0)	–
